The test has as its target T1, Ribonuclease P protein component (Staphylococcus aureus, UniProt P0A0H5).
T1 sequence (P0A0H5 whole entry): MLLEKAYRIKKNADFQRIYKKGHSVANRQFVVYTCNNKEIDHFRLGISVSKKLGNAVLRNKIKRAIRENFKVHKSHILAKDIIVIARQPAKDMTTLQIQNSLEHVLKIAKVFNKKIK
The test is described as follows: Inhibition of Staphylococcus aureus RnpA-mediated mRNA degradation after 15 to 30 mins by ethidium bromide staining based agarose gel electrophoresis. The gist of the method:
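Recombinant S. aureus RnpA protein of ≥97% purity was tested in vitro for inhibition of its mRNA degradation activity, following the procedure previously described.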

We go through one molecule from BindingDB's records for doi:10.1016/j.bmcl.2018.01.022 (Temple University, 2018).

SMILES strings stand for the structures.

Turning to `CC(C)c1ccc(OCC(=O)NNC(=S)NC(=O)c2ccno2)cc1`, the IC50 (in general, the point on the concentration scale where inhibition reaches its midpoint) is over 500 µM.
